According to ChEMBL document CHEMBL3351891, “Synthesis and structure-activity relationships of lapacho analogues. 2. Modification of the basic naphtho[2,3-b]furan-4,9-dione, redox activation, and suppression of human keratinocyte hyperproliferation by 8-hydroxynaphtho[2,3-b]thiophene-4,9-diones” (J Med Chem, 2014):

What was measured:
HaCaT [1] = assay: Antihyperproliferative activity against human HaCaT cells assessed as inhibition of cell growth after 48 hrs by phase contrast microscopy; assay type: functional, cell-based
Summary of the method: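 Immortalized human HaCaT keratinocytes incubated with compound for 48 h; growth determined by counting dispersed cells under phase contrast microscopy. Inhibition = (1 − test/control) × 100, test N = 3 vs control N = 6−8, Student's t test; IC50 by nonlinear regression.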

HaCaT [2] = assay: Antihyperproliferative activity against human HaCaT cells assessed as LDH release at 2 umol/L after 4 hrs; assay type: functional
Summary of the method: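 HaCaT keratinocytes exposed to test compound (2 μM) for 4 h at 37 °C; extracellular LDH in supernatant measured by UV method with pyruvate and NADH, reported as mU/mL. Vehicle control 0.2% DMSO in medium; Brij 35 with ultrasound as positive control; N = 3.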

HaCaT [3] = assay: Induction of superoxide generation in human HaCaT cells assessed as mean fluorescence intensity at 5 umol/L for 18 hrs chronic treatment in presence of dicoumarol NQO-1 inhibitor (reference value: 407.6 +/- 68.7 no unit); assay type: functional
HaCaT [4] = assay: Induction of superoxide generation in human HaCaT cells assessed as mean fluorescence intensity at 5 umol/L for 18 hrs chronic treatment (reference value: 367.5 +/- 80.1 no unit); assay type: functional
HaCaT [5] = assay: Induction of superoxide generation in human HaCaT cells assessed as apoptotic cells at 5 umol/L for 18 hrs chronic treatment in presence of dicoumarol NQO-1 inhibitor (reference value: 4.3 +/- 2.6%); assay type: functional
HaCaT [6] = assay: Induction of superoxide generation in human HaCaT cells assessed as mean fluorescence intensity at 50 umol/L for 30 mins acute treatment (reference value: 7.1 +/- 5.2 no unit); assay type: functional
[7] = Induction of superoxide generation measured per U of enzyme in presence of NQO-1; assay type: physicochemical
Summary of the method: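 Human recombinant NQO-1 with NADPH and compound ([…]); superoxide followed spectrophotometrically as SOD-inhibitable cytochrome c reduction, with catalase and DTPA added. Rate as μmol/L/min per U enzyme; mean ± SD, N ≥ 3.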

[8] = Induction of superoxide generation measured per 2 mU of enzyme in presence of cytochrome P450 oxidoreductase; assay type: physicochemical
Summary of the method: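 Human recombinant NADPH–cytochrome P450 oxidoreductase with compound ([…]); spectrophotometric SOD-inhibitable reduction of succinoylated cytochrome c, with catalase and DTPA present. Rate given as μmol/L/min per 2 mU enzyme; mean ± SD, N ≥ 3.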

HaCaT [9] = assay: Induction of superoxide generation in human HaCaT cells assessed as apoptotic cells at 5 umol/L for 18 hrs chronic treatment (reference value: 3 +/- 1%); assay type: functional

SMILES	IC50 (HaCaT [1])	further results
COc1ccc(Cc2ccc3c(c2O)C(=O)c2sccc2C3=O)cc1	23.2 µM	–
N#Cc1ccc(Cc2ccc3c(c2O)C(=O)c2sccc2C3=O)cc1	14.2 µM	–
O=C1c2c(O)cccc2Cc2cccc(O)c21 [ANTHRALIN]	–	Activity (HaCaT [2]): 239 mU/ml
CCc1ccc2c(c1O)C(=O)c1sccc1C2=O	11.4 µM	–
O=C(O)c1ccc(Cc2ccc3c(c2O)C(=O)c2sccc2C3=O)cc1	> 30 µM	–
Cc1ccc(Cc2ccc3c(c2O)C(=O)c2sccc2C3=O)cc1	13.8 µM	–
O=C1c2sccc2Cc2cccc(O)c21	2.5 µM	–
CCOC(=O)c1cc2c(s1)C(=O)c1c(O)cccc1C2=O	0.76 µM	Activity (HaCaT [2]): 233 mU/ml
O=C1c2ccsc2C(=O)c2c(O)ccc(O)c21	2.7 µM	–
COC(=O)Cc1ccc2c(c1O)C(=O)c1sccc1C2=O	2.8 µM	–
O=C(O)c1ccccc1Cc1ccc2c(c1O)C(=O)c1sccc1C2=O	25.7 µM	–
COc1ccc(Cc2ccc3c(c2O)C(=O)c2sccc2C3=O)cc1OC	> 30 µM	–
O=C1c2ccsc2C(=O)c2c1ccc(Cc1ccco1)c2O	8.5 µM	Activity (HaCaT [2]): 127 mU/ml
O=C(COc1ccccc1)c1cc2c(s1)C(=O)c1c(O)cccc1C2=O	11.2 µM	–
CCC(=O)c1cc2c(OC)c3cccc(OC)c3c(OC)c2s1	> 30 µM	–
CCOC(=O)c1cc2c(s1)C(=O)c1c(OC)cccc1C2=O	2.87 µM	–
O=C1c2ccsc2C(=O)c2c(Cl)cccc21	3.77 µM	–
CC(=O)Nc1cccc2c1C(=O)c1sccc1C2=O	2.76 µM	–
O=C1c2ccsc2C(=O)c2c1ccc(CO)c2O	1.2 µM	Activity (HaCaT [2]): 214 mU/ml
COc1ccc(COC(=O)c2cc3c(s2)C(=O)c2c(O)cccc2C3=O)cc1	11.9 µM	–
O=C1c2ccsc2C(=O)c2c(O)cccc21	2.75 µM	Flu intensity (HaCaT [3]): 717.7; Flu intensity (HaCaT [4]): 610.6; Activity (HaCaT [5]): 6.1%; Flu intensity (HaCaT [6]): 23.8; Activity [7]: 0.3 µmol/L/min; Activity [8]: 1.8 µmol/L/min; Activity (HaCaT [9]): 4.9%
CCc1noc(-c2cc3c(s2)C(=O)c2c(OC)cccc2C3=O)n1	3.52 µM	–
CCOC(=O)c1cc2c(OC)c3cccc(OC)c3c(OC)c2s1	> 30 µM	–
O=C(c1cccs1)c1cc2c(s1)C(=O)c1c(O)cccc1C2=O	0.29 µM	Activity (HaCaT [2]): 158 mU/ml
O=C1c2ccccc2C(=O)c2ocnc21	0.9 µM	–

SMILES	IC50 (HaCaT [1])	further results
CCc1noc(-c2cc3c(s2)C(=O)c2c(O)cccc2C3=O)n1	0.19 µM	Flu intensity (HaCaT [3]): 747; Flu intensity (HaCaT [4]): 802.2; Activity (HaCaT [5]): 20.3%; Flu intensity (HaCaT [6]): 20.9; Activity [7]: 0.7 µmol/L/min; Activity (HaCaT [2]): 150 mU/ml; Activity [8]: 1 µmol/L/min; Activity (HaCaT [9]): 77.6%
O=C1c2ccccc2C(=O)c2[se]ccc21	6.12 µM	–
COC(=O)c1ccccc1Cc1ccc2c(c1O)C(=O)c1sccc1C2=O	19.1 µM	–
COc1ccc(C(=O)c2cc3c(s2)C(=O)c2c(O)cccc2C3=O)c(O)c1	7.07 µM	–
CC(=O)c1cc2c(s1)C(=O)c1c(O)ccc(O)c1C2=O	0.5 µM	–
CC1=CC(=O)c2ccccc2C1=O [MENADIONE]	–	Flu intensity (HaCaT [3]): 457.2; Flu intensity (HaCaT [4]): 431.9; Activity (HaCaT [5]): 3.1%; Flu intensity (HaCaT [6]): 44; Activity [7]: 1 µmol/L/min; Activity [8]: 2.1 µmol/L/min; Activity (HaCaT [9]): 4.8%
O=C1c2ccsc2C(=O)c2c1ccc(Cc1ccc(C(F)(F)F)cc1)c2O	16.7 µM	–
CC(=O)c1cc2c(s1)C(=O)c1c(ccc(CO)c1O)C2=O	0.7 µM	Activity (HaCaT [2]): 284 mU/ml
COc1cccc2c1C(=O)c1sccc1C2=O	13.5 µM	–
CCOC(=O)Cc1ccc2c(c1O)C(=O)c1sccc1C2=O	2.1 µM	–
COC(=O)c1ccc(Cc2ccc3c(c2O)C(=O)c2sccc2C3=O)cc1	> 30 µM	–
O=C(Cc1ccccc1)c1cc2c(s1)C(=O)c1c(O)cccc1C2=O	4.42 µM	–
CC1(C)CCC2=C(O1)c1ccccc1C(=O)C2=O [LAPACHONE]	–	Activity (HaCaT [2]): 268 mU/ml
O=C(O)c1cc2c(s1)C(=O)c1c(O)cccc1C2=O	> 30 µM	–
COc1cccc2c1C(=O)c1sc(C(=O)c3cccnc3)cc1C2=O	5.7 µM	–
COc1cccc2c1C(=O)c1sc(C(C)=O)cc1C2=O	3.5 µM	–
CC(=O)c1nc2c([nH]1)C(=O)c1ccccc1C2=O	> 30 µM	–
CCCOC(=O)Cc1ccc2c(c1O)C(=O)c1sccc1C2=O	4.5 µM	–
CC(=O)c1cc2c(s1)C(=O)c1ccccc1C2=O	0.44 µM	–
CCN(CC)C(=O)c1cc2c(s1)C(=O)c1c(O)cccc1C2=O	0.36 µM	Activity (HaCaT [2]): 330 mU/ml
O=C1c2ccsc2C(=O)c2c1ccc(Cc1ccccc1)c2O	10.1 µM	Activity (HaCaT [2]): 107 mU/ml
Cn1cnc2c1C(=O)c1ccccc1C2=O	> 30 µM	–
CCC(=O)c1cc2c(s1)C(=O)c1c(O)cccc1C2=O	0.38 µM	Activity (HaCaT [2]): 244 mU/ml
O=C(O)Cc1ccc2c(c1O)C(=O)c1sccc1C2=O	21.5 µM	–
O=C1c2ccccc2C(=O)c2[nH]ccc21	> 30 µM	–

SMILES	IC50 (HaCaT [1])	further results
CCCCc1ccc2c(c1O)C(=O)c1sccc1C2=O	> 30 µM	–
O=C(c1ccc(Cl)cc1)c1cc2c(s1)C(=O)c1c(O)cccc1C2=O	5.64 µM	–
COc1c2ccsc2c(OC)c2c(OC)cccc12	> 30 µM	–
O=C1c2ccccc2C(=O)c2[nH]cnc21	> 30 µM	–
O=C(OCCc1ccccc1)c1cc2c(s1)C(=O)c1c(O)cccc1C2=O	> 30 µM	–
CCC(=O)c1cc2c(s1)C(=O)c1c(OC)cccc1C2=O	3.5 µM	–
Cc1ccc2c(c1O)C(=O)c1sccc1C2=O	5.3 µM	–
O=C(c1ccccc1)c1cc2c(s1)C(=O)c1c(O)cccc1C2=O	0.8 µM	Activity (HaCaT [2]): 419 mU/ml
O=C1c2ccccc2C(=O)c2scnc21	1.2 µM	–
COc1ccc(C(=O)c2cc3c(s2)C(=O)c2c(O)cccc2C3=O)cc1	4.72 µM	–
CC(C)OC(=O)c1cc2c(s1)C(=O)c1c(O)cccc1C2=O	0.92 µM	–
O=C1c2cc(-c3nc(CCc4ccccc4)no3)sc2C(=O)c2c(O)cccc21	0.48 µM	–
CC(C)C(=O)c1cc2c(s1)C(=O)c1c(O)cccc1C2=O	0.45 µM	–
Nc1cccc2c1C(=O)c1sccc1C2=O	> 30 µM	–
COc1c2cc(C(=O)c3cccnc3)sc2c(OC)c2c(OC)cccc12	> 30 µM	–
CC(=O)c1cc2c(s1)C(=O)c1c(Cl)cccc1C2=O	1.28 µM	–
O=C(CCc1ccccc1)c1cc2c(s1)C(=O)c1c(O)cccc1C2=O	> 30 µM	–
O=Cc1cc2c(s1)C(=O)c1c(O)cccc1C2=O	1 µM	–
O=C(Cc1ccc2c(c1O)C(=O)c1sccc1C2=O)OCc1ccccc1	> 30 µM	–
O=C(c1cccnc1)c1cc2c(s1)C(=O)c1c(O)cccc1C2=O	0.3 µM	Activity (HaCaT [2]): 154 mU/ml
O=C1c2ccccc2C(=O)c2sccc21 [THIOPHENONAPHTHOQUINONE]	4.8 µM	–
CC(=O)c1nc2c(n1C)C(=O)c1ccccc1C2=O	> 30 µM	–
CCc1noc(-c2cc3c(OC)c4cccc(OC)c4c(OC)c3s2)n1	> 30 µM	–
CC(=O)c1cc2c(s1)C(=O)c1c(O)cccc1C2=O	0.4 µM	Flu intensity (HaCaT [3]): 813; Flu intensity (HaCaT [4]): 921.4; Activity (HaCaT [5]): 7.3%; Flu intensity (HaCaT [6]): 23.7; Activity [7]: 0.6 µmol/L/min; Activity [8]: 1.1 µmol/L/min; Activity (HaCaT [9]): 23%
